RanGTP-Impb inh – disruptors of Ran-importin-beta complex formation – biochemical, FRET, CFP-Ran, YFP-importin-beta, homogeneous, primary screen. 300,000 tested, 1.1% active. AID 2216. cell-free CFP-Ran/YFP-importin-beta FRET ratio. inhibition, % (concentration not given with the values);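 active = more than half of the replicate wells show a fall in the fluorescence ratio signal beyond about 16%, limit read from the data, passing the limit was not always enough; inconclusive = exactly half of the replicate wells pass the set limit; inactive = fewer than half of replicates pass the limit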;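 note: 0% = DMSO wells and 100% = Ran loaded with GDP instead of GTP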
Tb hexokinase – blocks Trypanosoma brucei hexokinase 1 activity. 220,000 tested, 0.11% active. recombinant TbHK1, G6PDH-coupled NADH A340. AID 1430. inhibition, % at 10 µM;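 active = inhibition of 50% or more in the single-dose primary screen; inactive = inhibition below 50%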
Runt-CBFb FRET – Runt domain-CBFb interaction inhibition; Cerulean-Runt/Venus-CBFb FRET ratio 530/480, 1 h; Q01196+Q13951; inhibition, % at 20 µM; 220,000 tested, 0.46% active;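 active = inhibition over about 50% at 20 µM in the single-dose screen, limit read from the data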;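 note: 0% = DMSO wells and 100% = excess unlabeled CBFb competitor control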
Target sequence (Q01196 whole entry, looked up, the tested form may be a part): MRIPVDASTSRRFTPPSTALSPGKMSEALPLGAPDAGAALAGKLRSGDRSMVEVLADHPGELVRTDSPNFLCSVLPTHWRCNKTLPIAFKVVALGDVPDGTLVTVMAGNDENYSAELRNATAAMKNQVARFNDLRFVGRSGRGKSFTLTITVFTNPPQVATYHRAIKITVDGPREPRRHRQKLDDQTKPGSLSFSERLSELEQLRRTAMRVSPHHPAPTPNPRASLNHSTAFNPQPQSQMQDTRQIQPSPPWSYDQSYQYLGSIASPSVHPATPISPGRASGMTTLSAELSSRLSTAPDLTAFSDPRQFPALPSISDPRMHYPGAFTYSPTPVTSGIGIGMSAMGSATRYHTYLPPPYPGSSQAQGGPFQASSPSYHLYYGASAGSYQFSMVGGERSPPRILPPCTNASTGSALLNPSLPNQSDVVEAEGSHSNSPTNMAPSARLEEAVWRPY
Target sequence (Q13951 whole entry, looked up, the tested form may be a part): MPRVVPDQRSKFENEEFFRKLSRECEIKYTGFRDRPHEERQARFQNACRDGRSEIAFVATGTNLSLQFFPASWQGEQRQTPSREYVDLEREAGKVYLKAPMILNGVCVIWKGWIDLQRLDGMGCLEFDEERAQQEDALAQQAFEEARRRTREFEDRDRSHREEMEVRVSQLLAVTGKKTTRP
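Doses: 20 µM compound in 1% DMSO | Material: Cerulean-labeled Runt domain protein | Amount: Each fluorescent fusion protein 100 nM | Schedule: Two 1 h room-temperature incubations shielded from light | Measured by: FRET fluorescence | Evaluation: Loss of energy transfer signal | Controls: Unlabeled CBFb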
Hck Nef HTS – human Hck-Nef kinase inhibition. P08631. 220,000 tested, 0.68% active. Recombinant Hck-YEEI plus Nef, Z-Lyte FRET kinase assay. inhibition, % at 20 µM;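 active = Hck-Nef kinase inhibition above about 50%, limit read from the data; inactive = inhibition below that limit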;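 note: 0% = DMSO with Hck plus Nef and 100% = Hck alone without Nef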
Runt-SMMHC FRET – Runt domain-CBFb-SMMHC interaction inhibition. Q01196+Q13951. Cerulean-Runt/Venus-CBFb-SMMHC FRET ratio 530/480, 1 h. inhibition, % at 20 µM. 220,000 tested, 0.74% active. AID 1434;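 active = mean inhibition across duplicate retests at 20 µM reaching about 50%, limit read from the data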;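 note: 0% = DMSO wells and 100% = wells with excess untagged CBFb-SMMHC; inhibitors lower the FRET ratio by blocking Runt binding to CBFb-SMMHC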
Hck-Nef confirm – confirmation of Hck-Nef kinase inhibitors. shares compounds with Hck Nef HTS. Recombinant Hck-YEEI:Nef, Z-Lyte FRET kinase assay. calls only at 10 µM. 1,300 tested, 28% active. AID 463188;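 active = average inhibition of at least 50%, with Z-scores no higher than 3 in both the phospho-tyrosine peptide and fluorescence counterscreens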
Starred values were filed as active, the others as inactive; i = inactive; ? = inconclusive; nt = no result given; + = active, no number. Sampled rows, rich in hits. Any-hit rate of the full collection: about 1.9%.

SMILES	RanGTP-Impb inh	Tb hexokinase	Runt-CBFb FRET	Hck Nef HTS	Runt-SMMHC FRET	Hck-Nef confirm
CCOC(=O)c1cnc2c(-c3ccc(F)cc3)cnn2c1C(F)(F)F	nt	-2	1	82*	-1	i
c1ccc(-c2cc(-c3nnc4n3N=C(c3ccc5ccccc5c3)CS4)[nH]n2)cc1	-2	-9	-2	54*	-6	+
NS(=O)(=O)c1ccc(NC(=S)N2CCN(c3ccccc3Cl)CC2)cc1	3	-1	1	0	4	nt
O=C(Nc1nc2ccc(S(=O)(=O)N3CCCC3)cc2s1)c1ccccn1	10	-4	-1	57*	3	i
CCOC(=O)Cn1cnc2c(nnn2-c2ccc(F)cc2)c1=O	6	nt	nt	nt	nt	nt
COc1ccc(-c2ncccc2OC(=O)C23CC4CC(CC(C4)C2)C3)cc1OC	-3	-8	-2	4	3	nt
COc1ccc([N+](=O)[O-])cc1NC(=O)c1cn(-c2ccc(C)c(C)c2)c(=O)c2ccccc12	1	-7	-2	5	-5	nt
O=C(CSc1n[nH]c(-c2cccs2)n1)N1CCCc2ccccc21	4	0	-3	-1	-2	nt
COc1cc(/C=C2\SC(=S)N(C(C(=O)O)c3ccccc3)C2=O)ccc1O (centres undefined)	-18	-18	-52	10	-162	nt
COc1cc(C2=NC(CO)(CO)CO2)cc(OC)c1OC	4	-4	1	20	-2	nt
CC1CCN(C(=O)CSc2nnc(-c3cc4ccccc4cc3O)n2Cc2ccco2)CC1	39*	4	26	5	24	nt
CCCCc1nnc(NC(=O)c2ccc3[nH]c(=O)c(=O)[nH]c3c2)s1	2	nt	nt	nt	nt	nt
CC(C)(C)NC(=O)CSc1nnc(C2CC2)n1Cc1ccccc1	0	0	1	2	-1	nt
Cc1ccc(S(=O)(=O)NCc2ccc(C(=O)N3CCN(c4ccccn4)CC3)cc2)cc1	-2	-9	4	-1	1	nt
N#Cc1c(-c2ccccc2Cl)c2c([nH]c1=O)-c1ccccc1OC2	131*	-31	95*	146*	82*	i
CNc1nc(-c2cccs2)cc(C(F)(F)F)c1C#N	109*	-3	11	104*	88*	i
COc1cc(/C=C/c2ccc3cccc(OC)c3n2)c(O)c([N+](=O)[O-])c1	0	-19	0	69*	-1	+
Nc1[nH]nc2nc(N3CCOCC3)nc(-c3ccccc3)c12	-4	25	0	67*	4	+
N=c1c(C(=O)NCC2CCCO2)cc2c(=O)n3ccccc3nc2n1C1CCCCC1 (centres undefined)	12	nt	nt	nt	nt	nt
COc1cc(NC(=O)c2cccs2)c(C(=O)OCC(=O)NC(=O)NCc2ccccc2)cc1OC	-1	-29	4	68*	-1	i
CC1CCN(c2ccccc2NC(=O)c2ccc(Br)o2)CC1	-2	nt	nt	nt	nt	nt
COC(=O)C1=CN(CCOC23CC4CC(CC(C4)C2)C3)C=C(C(=O)OC)C1c1ccsc1	2	-5	14	70*	34	i
c1ccc(Nc2ccnc(Nc3ccccc3)n2)cc1	1	0	-1	101*	0	+
COc1cc(Cn2c(N)c(C#N)c3nc4ccccc4nc32)cc(OC)c1	38*	11	72*	3	113*	nt
Cc1ccc([N+](=O)[O-])cc1N=Nc1c(C)[nH]n(C(N)=S)c1=O	2	nt	nt	nt	nt	nt
SMILES	RanGTP-Impb inh	Tb hexokinase	Runt-CBFb FRET	Hck Nef HTS	Runt-SMMHC FRET	Hck-Nef confirm
Nc1nc2n(n1)C(c1cccc(Cl)c1)CC(c1ccc(F)cc1)N2 (centres undefined)	-2	-11	1	2	0	nt
O=C(OCC(=O)N1CCN(C(=O)c2ccco2)CC1)c1cc(-c2ccco2)nc2ccccc12	-4	-7	3	6	-11	nt
CCOC(=O)c1cc2nc(Nc3ccc(OC)cc3)sc2s1	1	-12	2	51*	14	i
Cc1cc(C)c(S(=O)(=O)N2CCOC2CNC(=O)C(=O)NCCN(C)C)c(C)c1 (centres undefined)	4	nt	nt	nt	nt	nt
CCN(CC)c1ccc2c(O)cc(=O)oc2c1	5	-37	0	20	-5	nt
CC(/C=C1\SC(=S)N(NS(=O)(=O)c2ccc(C)cc2)C1=O)=C\c1ccccc1	0	14	-6	99*	-5	+
COC(=O)C1=CN(Cc2ccc(F)cc2)C=C(C(=O)OC)C1c1ccc(O)c(OC)c1	10	nt	nt	nt	nt	nt
O=c1[nH]c(O)c(/C=C2\C=Nc3ccccc32)[nH]1	9	-45	5	60*	-4	i
Cc1ccc2nc3c(cc(C(=O)NC4CCCC4)c(=N)n3CCCn3ccnc3)c(=O)n2c1	156*	-2	nt	110*	nt	nt
N#Cc1ccc(-c2ccc(OCC(=O)NCCCN3CCCC3=O)cc2)cc1	1	-10	-2	41	-2	nt
CCCc1cc(-c2[nH]ncc2-c2ccc3c(c2)OCCCO3)c(O)cc1O	-1	-5	2	74*	-4	+
O=C(CCNC(=O)Cn1ccc2ccccc2c1=O)NCCCN1CCN(c2ccc(F)cc2)CC1	2	-10	nt	0	-3	nt
Cc1cc(C)nc(SCC(=O)NC2CCCCC2C)n1 (centres undefined)	5	nt	nt	nt	nt	nt
Cc1ccc(C)n1Cc1ccc(C(=O)O)cc1	nt	4	4	74*	2	i
S=C(NCc1ccco1)Nc1ccccc1Cl	-4	7	4	94*	-5	i
CC(NC(=O)COc1ccc(Br)cc1)C1CCCO1 (centres undefined)	-1	nt	nt	nt	nt	nt
COc1ccc(N(C(C)=O)S(=O)(=O)c2cc(OC)ccc2OC)cc1	6	-2	27	3	4	nt
CCCCCCN1CC(O)=C(c2nc3ccccc3[nH]2)C1=N	-5	-2	1	0	2	nt
C/C=C/C=C\C(=O)Nc1cccc(C2=NOC3(C2)C[C@@H](C(N)=O)N(C(=O)c2cc([N+](=O)[O-])cc([N+](=O)[O-])c2)C3)c1 (some centres undefined)	0	-25	3	50*	1	i
NC(=S)N/N=C/c1coc2cc(Br)ccc2c1=O	6	-23	1	30	-5	nt
O=S1(=O)N=C(Nc2nncs2)c2ccccc21	0	-43	2	0	-10	nt
Cc1ccc([N+](=O)[O-])cc1N=Nc1c(-c2ccc([N+](=O)[O-])cc2)[nH]n(C(N)=S)c1=O	8	-4	-1	82*	-16	+
